Screening data from PubChem BioAssay.
Sampled rows, rich in hits. Any-hit rate of the full collection: about 1.9%.
FAS TE block: inhibitors of human fatty acid synthase thioesterase domain. actives 0.67% (n = 360,000). inhibition, % at 15 µM. recombinant FAS-TE, OMFH fluorogenic substrate, fluorescence endpoint. AID 602261;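 active = compounds whose normalised, plate-corrected inhibition of enzyme fluorescence in the single-dose primary screen is 50% or more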;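 note: 0% = DMSO with enzyme and 100% = substrate without enzyme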
SENP1 FRET inh: blocks the human SENP1 SUMO protease catalytic domain; recombinant SENP1 catalytic domain, CyPet-SUMO1-YPet FRET cleavage; inhibition, % at 10 µM; actives 0.21% (n = 360,000); AID 624204;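 active = inhibition at least 30% at 10 µM, raw YFP signal under a set limit, fluorescence ratio 0.5 to 1.5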;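 note: 0% = enzyme with DMSO and 100% = no enzyme wells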
Target sequence (Q9P0U3 419-644 limits assumed): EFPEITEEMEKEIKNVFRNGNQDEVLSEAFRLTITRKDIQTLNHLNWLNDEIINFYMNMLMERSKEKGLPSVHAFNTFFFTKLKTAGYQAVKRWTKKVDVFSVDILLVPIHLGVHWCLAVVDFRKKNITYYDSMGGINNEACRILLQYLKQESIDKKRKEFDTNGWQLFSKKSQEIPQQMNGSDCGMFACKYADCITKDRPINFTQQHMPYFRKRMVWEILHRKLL
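Test system: human SENP1 catalytic domain; medium: Tris pH 8 buffer plus EDTA, NaCl, BME, BSA, NP40, catalase; incubation: 50 min reaction at room temperature; technique: FRET, CFP and YFP emission; controls: no-enzyme low control and enzyme-plus-DMSO high control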
ADAM17 inh: ADAM17 inhibition, QFRET primary screen; P78536; recombinant ADAM17, EDANS/DABCYL FRET peptide cleavage; inhibition, % at 6.95 µM; actives 0.83% (n = 370,000); AID 720648;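 active = inhibition above the mean of compounds lying between control limits plus 3 SD, set per campaign, cut at about 8.5% in these data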;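 note: 0% = DMSO-only wells as the low control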
ADAM10 inh: inhibitors of human ADAM10; recombinant ADAM10, EDANS/DABCYL FRET peptide cleavage, 3 h; inhibition, % at 7 µM; actives 0.62% (n = 370,000);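 active = inhibition above a per-campaign cutoff equal to the mean of compounds falling between control-based bounds plus 3 SD, cut at about 20% in these data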;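 note: 0% = DMSO wells while the 100% control is not disclosed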
FAS-TE inh conf: confirmation of human fatty acid synthase thioesterase inhibitors; inhibition, % at 15 µM; shares compounds with FAS TE block; recombinant FAS-TE, OMFH fluorogenic substrate, fluorescence; actives 45% (n = 2,300);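 active = compounds inhibiting the enzyme by at least 50% at 15 µM in any one of the replicates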;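 note: 0% = enzyme with DMSO only and 100% = wells lacking enzyme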
Starred values were filed as active, the others as inactive; · = not tested or not shown.

SMILES	FAS TE block	SENP1 FRET inh	ADAM17 inh	ADAM10 inh	FAS-TE inh conf
Cc1nnc(NC(=O)c2c(-c3ccccc3Cl)noc2C)s1	-4.5	1.4	1.8	0.8	·
O=C(CCN1C(=O)/C(=C/c2ccccc2Cl)SC1=S)Nc1cccnc1	62.1*	4.9	-2.2	9.6	2.9
Cc1ccc(S(=O)(=O)NC2c3cccc4cccc(c34)C2Sc2nncn2C)cc1 (configuration not stated)	-2.6	4.7	3.4	-7.0	·
COC(=O)[C@H](CC(C)C)NS(=O)(=O)N(Cc1ccccc1)[C@@H](CC(C)C)C(=O)OC	20.5	0.0	-3.6	11.6	·
CC1CN(c2ccnc3cc(Cl)ccc23)CCN1C(=O)c1ccc(Cl)cc1 (configuration not stated)	·	·	-0.8	-5.3	·
CCOC(=O)N=Nc1c2ccccc2c2nc3no[nH]c3nc12	87.1*	1.8	0.1	3.0	42.7*
CN1c2ccccc2C(C)(C)C12CC(c1cccc(S(=O)(=O)N3CCCC3)c1)=NO2 (configuration not stated)	74.1*	-9.5	-1.9	-3.0	14.5
CCn1c(SCC(=O)Nc2oc(-c3ccccc3)c(-c3ccccc3)c2C#N)nnc1-c1cc(OC)cc(OC)c1	53.9*	0.1	·	·	2.7
O=C1/C(=C/c2ccccc2Cl)SC(=S)N1CCCC(=O)N(CCO)c1ccccc1	56.3*	-0.6	5.5	0.5	39.6*
CC(=O)Nc1cccc(NC(=O)c2cc([N+](=O)[O-])ccc2N2CCCCC2)c1	31.9	-2.6	-1.7	-11.3	·
Cc1cccc(N2C(=O)CC(Sc3nc(-c4ccccc4)c4cc(Cl)ccc4n3)C2=O)c1 (configuration not stated)	65.9*	3.6	-3.3	-6.3	28.0
COc1ccc(N(C(=O)CCl)C(C(=O)NCCc2ccccc2)c2cccs2)cc1Cl (configuration not stated)	64.2*	0.7	-1.6	-2.7	33.3*
CC(C)C[C@H](NC(=O)c1cccs1)C(=O)N1CCC[C@H]1C(=O)NCc1ccccc1	·	·	-5.5	-16.7	·
COC(=O)C1CN(CCc2ccccc2)CCS(=O)(=O)N1Cc1ccc(C)cc1 (configuration not stated)	·	·	0.1	3.0	·
CC(=O)c1cc(-c2ccccc2)n(CC(=O)NCc2ccc(F)cc2)c1C	·	·	2.5	-1.2	·
CC(C)C(NC(=O)C12CC3CC(CC(C3)C1)C2)C(=O)N/N=C/C1=C(N2CCOCC2)C(=C\c2cccc([N+](=O)[O-])c2)/CC1 (configuration not stated)	63.6*	2.1	-2.2	-1.8	14.1
Cc1ccc2nc(-c3ccccc3)cc(C(=O)N3CCN(S(=O)(=O)c4c(C)noc4C)CC3)c2c1	70.2*	-1.9	-4.3	-1.6	19.2
CCn1cc(C(=O)NC(C)CCc2ccccc2)c(=O)c2cc(S(=O)(=O)N(C)C)ccc21 (configuration not stated)	62.8*	0.9	2.5	8.3	27.7
C[C@@H]1ON(C)[C@H]2C[C@H]3c4[nH]c5c(-c6cc(Cl)cc(Cl)c6)cccc5c4CCN3C(=O)[C@@H]12	·	·	-13.8	-56.5	·
COc1ccc(-c2cc(N)n(S(=O)(=O)c3ccc(C)cc3)n2)c(OC)c1	5.7	2.9	1.1	1.1	·
CCOC(=O)[C@@H]1[C@H]2COc3ccc(Br)cc3[C@@H]2N2C(=O)N(c3ccc(C(F)(F)F)cc3)C(=O)[C@]12C	58.0*	0.6	0.5	4.9	22.9
COc1ccc(C2CC(c3cccs3)=NN2C(=O)CSc2nc(=O)n3ccc(C)cc3n2)cc1 (configuration not stated)	56.6*	-38.2	-4.5	-17.0	56.8*
COC(=O)[C@]1(Cc2ccccc2)N[C@H](c2ccc(-c3cccc(Cl)c3)cc2)[C@@H]2C(=O)N(C)C(=O)[C@@H]21	91.2*	-2.3	5.7	19.7	20.9
CC(C)Cn1c(N)c(C(=O)COC(=O)c2cc3ccccc3cc2O)c(=O)n(C)c1=O	81.8*	-3.7	-2.1	-3.3	2.2
COc1ccccc1NS(=O)(=O)c1cc(NC(=O)c2ccc3ccccc3n2)ccc1Cl	65.4*	-0.5	-1.1	-12.7	23.7
SMILES	FAS TE block	SENP1 FRET inh	ADAM17 inh	ADAM10 inh	FAS-TE inh conf
CC(C)=CC(=O)Nc1ccc(Cl)cc1	2.7	2.5	5.4	-4.9	·
COC(=O)[C@@]12CCCCN1[C@H](c1ccc(-c3ccc4c(c3)OCO4)cc1)[C@H]1C(=O)N(C)C(=O)[C@H]12	79.2*	-0.2	-0.3	0.0	17.2
Cc1ccc(S(=O)(=O)Oc2ccc(/C=C3/N=C(c4ccccc4)OC3=O)cc2)cc1	53.6*	-0.7	-0.1	2.2	15.3
O=S(=O)(CC1NCc2cc(F)ccc21)NCc1ccc(F)cc1 (configuration not stated)	·	·	-2.8	0.6	·
O=[N+]([O-])c1ccc(/C=N/Nc2nc(N3CCCCCC3)nc(N3CCCCCC3)n2)o1	-5.0	-22.7	-4.4	-4.5	·
Cc1c(Br)c([N+](=O)[O-])nn1CC(=O)Nc1ccc(Cc2ccncc2)cc1	68.3*	1.1	2.0	4.9	64.1*
Oc1ccc(C[C@@H]2CNCCN2CCC23CC4CC(CC(C4)C2)C3)cc1	-7.2	2.1	1.0	-2.0	·
CC(C)CCN(C)C1CCN(C(=O)Nc2ccc3c(c2)OCO3)CC1	·	·	2.4	-9.4	·
Cc1ccc(NC(=O)c2cc([N+](=O)[O-])ccc2N2CCOCC2)cc1C	73.9*	-2.3	2.0	3.1	77.6*
OC(c1ccc(F)c(F)c1)c1ncc(-c2ccc(Cl)cc2)[nH]1 (configuration not stated)	4.0	2.8	0.4	7.2	·
CC(C)[C@H](NC(=O)c1ccccc1)C(=O)N1CCC[C@H]1C(=O)NCCc1ccccc1Cl	·	·	0.8	-2.0	·
CCOC(=O)[C@H]1[C@H]2COc3ccc(Br)cc3[C@@H]2N2C(=O)c3ccc(Cl)cc3NC(=O)[C@@]12C	78.4*	1.5	-0.5	-1.5	28.5
O=C(CSc1nnc(-c2cccnc2)n1-c1ccc(Cl)cc1)Nc1ccccc1-c1ccccc1	·	·	2.2	6.2	·
CC(C)=CC(=O)Nc1ccc(S(=O)(=O)Nc2onc(C)c2C)cc1	-6.7	1.3	-2.6	-4.5	·
Cc1nc2ccc(NC(=O)c3cc([N+](=O)[O-])cc([N+](=O)[O-])c3Cl)cc2s1	69.9*	2.6	2.6	7.6	88.7*
COC(CNC(=O)[C@H](Cc1ccccc1)NCC(=O)NC1CCCCC1)OC	·	·	-6.3	-11.4	·
O=C(Nc1ccc(F)cc1)c1nc(S(=O)(=O)Cc2ccccc2)ncc1Cl	56.9*	-0.5	-1.9	-0.6	57.9*
CCN1Cc2nnn(Cc3ccccc3)c2-c2cc(F)ccc2S1(=O)=O	·	·	-1.1	-2.6	·
CCOC(=O)N1C(=O)C[C@](Sc2ccc(OC)cc2)(C(=O)N2CCN(C(C)=O)CC2)[C@H]1c1ccc(OC)cc1	·	·	0.2	-8.4	·
O=C1CC2c3cc(Br)ccc3CCN2C(=O)CN1Cc1ccccc1 (configuration not stated)	·	·	-5.1	-15.0	·
CCOC(=O)[C@]12CCCC=C1N(Cc1ccc(OC)cc1)C(=O)[C@@H]2CC(=O)NCc1cccc2ccccc12	·	·	6.6	18.5	·
